The test system of series [1] is Rattus norvegicus. The series can be described thus: Antidyslipidemic activity in ZDF rat assessed as HDL level at 10 mg/kg for 9 days by FPLC analysis (reference value: 48.3 mg/dL). Type of series: functional, Zucker.
Series [2] relates to Rattus norvegicus. The series can be described thus: Antidyslipidemic activity in ZDF rat assessed as HDL level at 30 mg/kg for 9 days by FPLC analysis (reference value: 48.3 mg/dL). In kind it is functional, Zucker.
Series [3] is described as follows: Initial plasma concentration in Sprague-Dawley rat at 1 mg/kg, iv by LC-MS/MS analysis. Type of series: ADME, organism-based. In outline: (§1)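 Intravenous dose given in 5% Solutol / 5% EtOH in saline (1 mg/kg rat and dog, 0.91 mpk monkey). Plasma samples collected and analyzed by LC-MS/MS; parameters reported as mean ± SD, N=2-3.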
Series [4] can be described thus: Cmax in Sprague-Dawley rat at 3 mg/kg, po by LC-MS/MS analysis. Set-up: dose 3 mg/kg, route oral. Type of series: ADME, organism-based. Particulars: in vivo. The procedure, abridged: (§2)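 Sprague Dawley rats, Beagle dogs and Cynomolgus monkeys were dosed IV at 1 mg/kg (rat, dog) or 0.91 mpk (monkey) in 5% Solutol/5% EtOH in saline. Oral/nasogastric dosing was 3 mpk in 1.0% CMC/0.25% PS80/0.05% antifoam in purified water. Samples were processed to plasma and analysed by LC-MS/MS; values are mean ± SD, N=2-3.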

In series [5] the target is T1, Mineralocorticoid receptor (Homo sapiens, UniProt P08235).
T1 sequence (P08235 whole entry): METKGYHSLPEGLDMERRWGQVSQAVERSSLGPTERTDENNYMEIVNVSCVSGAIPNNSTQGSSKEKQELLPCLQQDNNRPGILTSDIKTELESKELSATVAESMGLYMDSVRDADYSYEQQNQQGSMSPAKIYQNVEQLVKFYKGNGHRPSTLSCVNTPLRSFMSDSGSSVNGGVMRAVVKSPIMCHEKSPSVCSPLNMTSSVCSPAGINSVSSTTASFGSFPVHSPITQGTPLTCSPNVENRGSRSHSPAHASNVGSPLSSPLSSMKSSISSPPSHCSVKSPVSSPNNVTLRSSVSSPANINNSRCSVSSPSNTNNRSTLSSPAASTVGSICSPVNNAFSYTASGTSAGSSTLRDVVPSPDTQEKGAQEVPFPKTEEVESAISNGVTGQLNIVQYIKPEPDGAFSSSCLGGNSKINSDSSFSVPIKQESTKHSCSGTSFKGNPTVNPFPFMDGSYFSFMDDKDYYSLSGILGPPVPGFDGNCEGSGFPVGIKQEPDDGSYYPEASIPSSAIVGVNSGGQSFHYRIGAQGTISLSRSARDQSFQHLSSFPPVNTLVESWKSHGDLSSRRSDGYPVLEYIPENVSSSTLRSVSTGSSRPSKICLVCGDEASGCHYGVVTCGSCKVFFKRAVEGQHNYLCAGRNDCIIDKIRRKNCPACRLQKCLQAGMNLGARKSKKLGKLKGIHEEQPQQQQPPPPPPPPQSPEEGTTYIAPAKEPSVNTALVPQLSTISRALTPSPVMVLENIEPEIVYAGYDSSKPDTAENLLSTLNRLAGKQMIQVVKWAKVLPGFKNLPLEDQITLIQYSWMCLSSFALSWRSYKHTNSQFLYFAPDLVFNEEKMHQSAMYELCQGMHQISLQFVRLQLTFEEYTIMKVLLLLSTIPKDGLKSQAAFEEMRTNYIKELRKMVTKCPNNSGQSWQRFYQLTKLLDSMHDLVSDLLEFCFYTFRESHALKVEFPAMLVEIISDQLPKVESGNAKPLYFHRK
The series can be described thus: Agonist activity at mineralocorticoid receptor (unknown origin) expressed in HEK293 cells assessed as transcriptional activation. In kind it is cell-based.

The test system of series [6] is Mus musculus. Put plainly: Antidyslipidemic activity in western-diet fed mouse expressing LDL-receptor (-/-) assessed as decrease in triglyceride level at 10 mg/kg qd for a week administered via gavage […]. In kind it is functional. The conditions noted are these: po. In outline: (§3)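 Male LDLR null mice, six per group, were gavaged once daily for one week with compound (in situ sodium salt) or vehicle (5% Solutol, 5% EtOH, 1% wt/v CMC) at 5 mL/kg. On day 7 they were bled by cardiac puncture under CO2 anaesthesia. Serum cholesterol and triglycerides were measured enzymatically on a clinical chemistry analyser (mean ± SD, n=6). ED50 was obtained by nonlinear regression.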

The subject of series [7] is Mus musculus. Put plainly: Antidyslipidemic activity in western-diet fed mouse expressing LDL-receptor (-/-) assessed as decrease in total cholesterol level at 1 mg/kg qd for a week administered via gavage […]. Type of series: functional. The conditions noted are these: po. In outline: as §3
Series [8] relates to Mus musculus. The series can be described thus: Antidyslipidemic activity in western-diet fed mouse expressing LDL-receptor (-/-) assessed as decrease in total cholesterol level at 10 mg/kg qd for a week administered via gavage […]. In kind it is functional. Particulars: po. The procedure, abridged: as §3
In series [9] the test system is Mus musculus. Put plainly: Antidyslipidemic activity in western-diet fed mouse expressing LDL-receptor (-/-) assessed as decrease in total cholesterol level administered once daily for a week via gavage […]. The conditions noted are these: po. Type of series: functional. In outline:
as §3

Series [10] has as its system Mus musculus. The series can be described thus: Antidyslipidemic activity in western-diet fed mouse expressing LDL-receptor (-/-) assessed as decrease in very-low density lipoprotein level at 1 mg/kg qd for a week administered via gavage by FPLC analysis. Type of series: functional. Particulars: po. The procedure, abridged:
(§4)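 LDLR null male mice, six per group, were dosed by gavage once daily for one week (vehicle 5% Solutol, 5% EtOH, 1% wt/v CMC; 5 mL/kg). Serum was collected by cardiac puncture on day 7 under CO2 anaesthesia. Pooled serum from each treatment group was fractionated by FPLC to quantify VLDL and LDL.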

Series [11] relates to Mus musculus. Put plainly: Antidyslipidemic activity in western-diet fed mouse expressing LDL-receptor (-/-) assessed as decrease in very-low density lipoprotein level at 30 mg/kg qd for a week administered via gavage by FPLC analysis. In kind it is functional. Particulars: po. In outline: as §4
The test system of series [12] is Mus musculus. The series can be described thus: Antidyslipidemic activity in western-diet fed mouse expressing LDL-receptor (-/-) assessed as decrease in low density lipoprotein level at 3 mg/kg qd for a week administered via gavage by FPLC analysis. In kind it is functional. Particulars: po. In outline: as §4
Series [13] relates to Rattus norvegicus. Put plainly: Antidyslipidemic activity in ZDF rat assessed as VLDL level at 10 mg/kg for 9 days by FPLC analysis (reference value: 35 mg/dL). In kind it is functional, Zucker.
For series [14], the system named is Rattus norvegicus. The series can be described thus: Antidyslipidemic activity in ZDF rat assessed as VLDL level at 10 mg/kg cotreated with 0.3 mg/kg rosiglitazone for 9 days by FPLC analysis (reference value: 35 mg/dL). In kind it is functional, Zucker.
The nature of series [15]: Cmax in beagle dog at 3 mg/kg, po by LC-MS/MS analysis. Set-up: dose 3 mg/kg, route oral. In kind it is ADME, organism-based, Canis lupus familiaris. Particulars: in vivo. In outline: as §2
Series [16] can be described thus: Terminal half life in beagle dog at 1 mg/kg, iv by LC-MS/MS analysis. In kind it is ADME, organism-based, Canis lupus familiaris. Particulars: in vivo, read-out: beta t1/2 (converted). The procedure, abridged:
as §1

Series [17] can be described thus: Volume of distribution at steady state in beagle dog at 1 mg/kg, iv by LC-MS/MS analysis. Type of series: ADME, organism-based, Canis lupus familiaris. The conditions noted are these: in vivo, read-out: Vdss. In outline: as §1
Series [18] is described as follows: AUC (0 to 24 hrs) in beagle dog at 3 mg/kg, po by LC-MS/MS analysis. In kind it is ADME, organism-based, Canis lupus familiaris. Set-up: dose 3 mg/kg, time < 24 hr, route oral. Particulars: in vivo. In outline:
as §2

Series [19] can be described thus: AUC (0 to 24 hrs) in cynomolgus monkey at 0.91 mg/kg, iv by LC-MS/MS analysis. In kind it is ADME, organism-based, Macaca fascicularis. The arrangement: dose 0.91 mg/kg, time < 24 hr, route intravenous. The conditions noted are these: in vivo. The procedure, abridged: as §2
Series [20] in a line: Terminal half life in cynomolgus monkey at 0.91 mg/kg, iv by LC-MS/MS analysis. Particulars: in vivo, read-out: beta t1/2 (converted). Type of series: ADME, organism-based, Macaca fascicularis. In outline: as §1
Series [21] is described as follows: Initial plasma concentration in cynomolgus monkey at 0.91 mg/kg, iv by LC-MS/MS analysis. Type of series: ADME, organism-based, Macaca fascicularis. In outline: as §1

Consider `Cn1cc(C(=O)O)c2ccc(N3CCC(OCc4c(-c5c(Cl)cccc5Cl)noc4C4CC4)CC3)cc21` [TERN-101], for which the Activity in the series on Rattus norvegicus [1] was 74.4 mg/dL; in the series on Rattus norvegicus [2], 94 mg/dL; with Rattus norvegicus [13], 18.2 mg/dL; with Rattus norvegicus [14], 8.5 mg/dL. For the same molecule, the figures for the C0 in series [3] and in series [21] were 2530 ng/mL and 4220 ng/mL, respectively. Also, the Cmax came out at 130 ng/mL in [4] and 1240 ng/mL in [15]. For the same molecule, the concentration giving a half-maximal response (EC50) in [5] was over 10 µM. Moreover, the inhibition in vivo at 10 mg/kg in the series on Mus musculus [6] was 76%; with Mus musculus [8], 80%. For the same molecule, the inhibition in vivo at 1 mg/kg stood at 37% in the series on Mus musculus [7] and 59% in the series on Mus musculus [10]. Besides, the ED50 in the series with Mus musculus [9] was found to be 2 mg/kg. Moreover, the inhibition in vivo at 30 mg/kg with Mus musculus [11] was 98%. Moreover, in the series on Mus musculus [12], the inhibition in vivo at 3 mg/kg was determined as 15%. Also, the figures for the half-life in series [16] and in series [20] were 10 h and 5 h, respectively. The Vd in series [17] came out at 2.48 L/kg. For the same molecule, the figures for the exposure AUC(0-t) at 24 h in [18] and in series [19] were 4690 ng·h/mL and 2300 ng·h/mL, respectively.

As a reminder, the Cmax is the maximum level reached in the sampled fluid or tissue. In general, EC50 refers to the concentration giving half of the maximal effect. Broadly, the inhibition in vivo is the share of the control response that was lost under treatment. By AUC(0-t) is commonly meant the area under the concentration-time curve up to a stated or last time point.

These data come from ChEMBL document CHEMBL3745677, “Discovery of 6-(4-{[5-Cyclopropyl-3-(2,6-dichlorophenyl)isoxazol-4-yl]methoxy}piperidin-1-yl)-1-methyl-1H-indole-3-carboxylic Acid: A Novel FXR Agonist for the Treatment of Dyslipidemia” (J Med Chem, 2015).
